# Sampled rows, rich in hits. Any-hit rate of the full collection: about 2.2%.
# HKDC1 inh – blocks human hexokinase HKDC1 activity | inhibition, % at 20 µM | recombinant HKDC1, G6PDH/diaphorase resazurin coupled fluorescence | actives 0.16% (n = 340,000) | Q2TB90;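 active = inhibition above about 35% when tested at 20 µM, limit read from the data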;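 also: plate controls were DMSO wells with enzyme for no effect and DMSO wells lacking enzyme for full effect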
#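 Incubation: 90 min at room temperature in dark / Material: recombinant HKDC1 (HK5) hexokinase enzyme, produced in-house / Quantity: enzyme 5 µg/mL final / Compound: one dose of 20 µM, 1% DMSO / Reagent: glucose and ATP substrates / Buffer or medium: Tris pH 8.0 buffer with MgCl2, Tween-20, BSA, BME / Technique: resorufin fluorescence at 613 nm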
# Exocytosis inh – lytic granule exocytosis inhibition | TALL-104 LAMP-1 surface exposure, flow cytometry; cells stimulated with thapsigargin and PMA | inhibition, % at 10 µM | actives 0.66% (n = 360,000) | AID 651702;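 active = inhibition above about 55%, limit read from the data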
# PfG6PD inh – PfG6PD (Plasmodium falciparum) enzyme inhibition. PfGluPho enzyme, NADPH resazurin-diaphorase fluorescence. inhibition, % at 20 µM. actives 0.78% (n = 350,000). AID 504690;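 active = inhibition reaching at least a set limit at 20 µM in the primary screen, cut at about 59% in these data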;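 also: 0% = DMSO wells with substrate and 100% = DMSO wells lacking glucose-6-phosphate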
# ABHD5 PLIN5 PPI – ABHD5-PLIN5 protein interaction inhibition. Split G. princeps luciferase complementation, luminescence, 4 h. inhibition, % at 4 µM. actives 0.78% (n = 360,000). AID 602281;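 active = inhibition above the mean inhibition across every tested compound plus 3 SD, cut at about 22% in these data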;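 also: 0% = DMSO only wells and the 100% control is not disclosed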
# ABHD5 PLIN5 conf – confirmation of human ABHD5-PLIN5 interaction inhibitors. actives 67% (n = 2,200). biochemical ABHD5-PLIN5 interaction, luminescence. shares compounds with ABHD5 PLIN5 PPI. inhibition, % at 4 µM; in the data active = inhibition above about 23%;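 also: 0% = DMSO vehicle wells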
# HNF4 split-luc – counter-screen for ABHD5-PLIN5 inhibitors: HNF4 split-luciferase | shares compounds with ABHD5 PLIN5 PPI | HNF4 dimerization, luminescence, biochemical | inhibition, % at 4 µM | actives 77% (n = 2,200) | AID 651674;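 active = mean inhibition across replicate wells exceeding the computed hit threshold, cut at about 13% in these data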;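 also: light from luciferase halves that rejoin when HNF4 fusion proteins dimerize; 0% = DMSO only wells and the 100% control is not given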
# Numbers without * were called inactive; . = no result shown.
SMILES,HKDC1 inh,Exocytosis inh,PfG6PD inh,ABHD5 PLIN5 PPI,ABHD5 PLIN5 conf,HNF4 split-luc
CCOC(=O)CC(=O)CSc1nc2ccc(OC)cc2cc1C,-6,0,0,0,.,.
C#CCOCCOCCOCCNc1nc(N2CCN(C(=O)CCCCCCCCCCNC(=O)[C@H](CCCCN)n3cc(CCCC(=O)O)nn3)CC2)nc(N2CCN(C(=O)CCCCCCCCCCNC(=O)[C@H](CCCCN)n3cc(CCCC(=O)O)nn3)CC2)n1,-8,-4,-3,14,.,.
O=C(CN1C(=O)C(=O)N(Cc2ccccc2)C1=O)Nc1ccc(F)c(Cl)c1,4,-1,-11,0,.,.
COc1ccc(C(=O)/C(=C\c2ccco2)N2C=CC=CC2=C(C#N)C#N)cc1,11,65*,42,80*,97*,102*
COc1ccc(O)c(CN2CC3CCC(CC3)C2)c1,13,3,-15,6,.,.
Cc1cc(C)cc(S(=O)(=O)Cc2noc(C(=O)NCc3ccccc3)c2C(=O)NCc2ccccc2)c1,-1,10,15,-6,.,.
CN(C)CCNC(=O)/C(=C/c1ccc(-c2ccc(Cl)cc2)o1)NC(=O)c1ccccc1,14,4,5,25*,13,4
COc1ccc(N=C2C(=Nc3ccc(OC)cc3)N(c3ccc(OC)cc3)C(=S)N2C(=O)c2ccc(OC)cc2)cc1,10,-5,-8,-16,.,.
O=C1N2CCCc3cccc(c32)C12Nc1ccccc1S2 (stereo not given),-1,7,47,61*,-4,-4
COc1ccc(NC(=O)C(c2cccc3ccccc23)n2c(=O)c(-c3ccco3)nc3ccccc32)cc1 (stereo not given),.,3,.,26*,23*,3
COc1ccc(C2CC(c3cccs3)=Nc3ccccc3S2)cc1 (stereo not given),3,-1,38,60*,-4,-11
CC(=O)Oc1c(Br)cc(N(C(C)=O)S(=O)(=O)c2ccccc2)c2ccccc12,31,52,44,45*,48*,14*
O=c1[nH]c2cc3c(cc2cc1CN(CCO)S(=O)(=O)c1ccccc1)OCCO3,-2,-2,-15,0,.,.
Cc1ccc(-c2cc(C(=O)NCc3ccco3)c3ccccc3n2)o1,14,4,15,44*,16,30*
O=C(Nc1nnc(S(=O)(=O)N2CCOCC2)s1)c1cccc(F)c1,-6,-1,51,2,.,.
C=C1C(=O)C23C(O)C1CCC2C12COC3(O)C(O)C1C(C)(C)CCC2O (stereo not given),.,0,.,96*,88*,106*
COc1cc(/C=C/C(=O)Nc2nnc(CC(C)C)s2)cc(OC)c1OC,6,5,-3,-3,.,.
CCc1ccc(OCC(=O)Nc2nnc(C3CCCC3)s2)cc1,4,-3,-6,0,.,.
C=C1C(=O)[C@]23C[C@H]1CCC2[C@@]1(C)C(C[C@@H]3O)[C@](C)(C(=O)OC)CC[C@@H]1OC(C)=O (stereo not given in full),.,13,.,78*,85*,109*
COc1cc(/C=C/C(=O)c2ccc3c(c2)OCCO3)cc(Br)c1OCC(=O)N(C)C,14,102*,17,40*,74*,73*
Cc1nn(-c2ccccc2)c(Cl)c1/C=N/NC(N)=O,0,-14,3,1,.,.
N#CC1=C(Nc2ccccc2Cl)SC2(CCCC2)NC1=O,.,38,.,33*,-2,19*
CCCCN(C(=O)c1ccc2c(c1)OCO2)c1ccccc1,-8,2,-1,0,.,.
COc1c(F)c(F)c(C(=O)O)c(Nc2ccc(C)cc2C)c1F,-8,2,5,0,.,.
O=c1c2c(-c3ccccc3)csc2nc2c3ccccc3c(NCCN3CCOCC3)nn12,4,67*,20,23*,11,5
SMILES,HKDC1 inh,Exocytosis inh,PfG6PD inh,ABHD5 PLIN5 PPI,ABHD5 PLIN5 conf,HNF4 split-luc
Oc1ccccc1CNc1cccc2cccnc12,18,-1,20,-4,.,.
CN1C/C(=C/c2cccnc2)C(=O)/C(=C/c2cccnc2)C1,-4,24,9,66*,100*,92*
CN(C)CCNC(=O)/C(=C/c1ccc(-c2ccc(Cl)cc2Cl)o1)NC(=O)c1ccccc1,-12,28,-10,35*,7,12
CSc1nc(-c2ccc(C)cc2)[nH]c1S(=O)(=O)c1ccccc1,-7,0,-5,-4,.,.
CSc1sc(-c2ccnc(SCC(=O)C(C)(C)C)n2)c2c1C(=O)CC(C)(C)C2,-1,-4,8,23*,-5,-5
CNC(=S)N(CCc1c(C)[nH]c2ccc(C)cc12)Cc1ccco1,3,12,32,31*,2,-6
O=C(N/N=C/c1ccccc1)C(=O)N/N=C/c1ccccc1,0,2,-18,1,.,.
O=[N+]([O-])c1c(Nc2cccc(O)c2)cc(Cl)c2nonc12,12,-10,54,52*,71*,95*
Nn1c(SCC(=O)Nc2ccc(N3CCOCC3)cc2)nnc1-c1cccc(F)c1,2,-22,-2,-8,.,.
COC(=O)C1=C(C)N(Cc2ccco2)C(=O)/C1=C\c1ccc([N+](=O)[O-])cc1,9,92*,25,70*,98*,95*
Cc1c(Cl)cccc1NS(=O)(=O)c1c(C(=O)N2CCOCC2)c(C)n(C)c1C,-4,3,-9,9,.,.
COc1ccccc1/C=C/C(=O)c1cc(Br)ccc1OC(=O)c1ccco1,23,-2,19,66*,94*,74*
CCCc1cnc(N2CCN(S(=O)(=O)c3cccs3)CC2)nc1,-4,7,-12,-3,.,.
COC(=O)[C@@]12CCCCN1[C@H](c1ccc(-c3cccc(Cl)c3)cc1)[C@@H]1C(=O)N(C)C(=O)[C@@H]12,5,-3,21,-2,.,.
CCc1nc2ccc(C(=O)NCCC(C)C)cn2c1N(CC)CCN(C)C,.,1,.,-7,.,.
CC1CCN(c2ccccc2NC(=O)c2ccc(Br)o2)CC1,-1,27,-11,-5,.,.
COc1ccc(CS(=O)(=O)CC2(O)CCN(C(=O)c3cccc(C(F)(F)F)c3)CC2)cc1,0,-7,-12,5,.,.
COc1cc(/C=C/[N+](=O)[O-])ccc1OC(=O)c1cc2ccccc2oc1=O,9,45,23,28*,78*,97*
COc1ccc(-n2nnnc2C2(C)CCC(=O)N2Cc2ccccc2)cc1 (stereo not given),.,-4,.,7,.,.
O=C(O)C(C=C(Cl)Cl)N1CCOCC1 (stereo not given),-8,-4,0,4,.,.
CCCCNC(=O)Nc1ccc2c(c1)N(C)C(=O)c1ccccc1S2,0,3,-25,50*,68*,4

# Compound activity: PubChem BioAssay, several laboratories
